The values below come from ChEMBL document CHEMBL1154743, “A novel potent nicotinamide phosphoribosyltransferase inhibitor synthesized via click chemistry” (J Med Chem, 2010).

Assay [1] deals with SH-SY5Y. Kind of assay: Cytotoxicity against human SH-SY5Y cells assessed as cell viability after 48 hrs by MTT assay. The assay is classed as functional, cell-based. Summed up:
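SH-SY5Y cells incubated with compound for 48 h and viability measured by MTT. Values are mean ± SEM of 8-12 determinations.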

Assay [2] deals with SH-SY5Y. Kind of assay: Cytotoxicity against human SH-SY5Y cells assessed as reduction of total cellular NAD(P) level at 1 uM relative to control. The format is functional. Also on record: scale not given: the % may be the effect or the level left.
In assay [3] the test system is SH-SY5Y. As to the kind of experiment: Cytotoxicity against human SH-SY5Y cells assessed as reduction of total cellular NAD(P) level at 300 nM relative to control. The format is functional. The arrangement: scale not given: the % may be the effect or the level left. Summed up:
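Total cellular NAD levels in SH-SY5Y cells screened at a single fixed concentration of 300 nM. Expressed relative to control, n = 10.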

Assay [4] deals with SH-SY5Y. As to the kind of experiment: Cytotoxicity against human SH-SY5Y cells assessed as reduction of total cellular NAD(P) level. The format is functional, cell-based.
For assay [5], the system named is SH-SY5Y. Kind of assay: Induction of autophagy in human SH-SY5Y cells assessed as LC3/phosphotidylethanolamine coupling after 40 hrs by Western blot analysis. The format is functional, cell-based. The procedure, abridged:
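Western blot of LC3-I and LC3-II, with tubulin as reference, in untreated and treated cells exposed to 10 nM compound. Six independent experiments were run, using two LC3 antibodies from different sources.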

Assay [6] concerns SH-SY5Y. Kind of assay: Cytotoxicity against human SH-SY5Y cells assessed as cell viability after 48 hrs by MTT assay relative to control in presence of nicotinamide. The assay is classed as functional.

Structures are written as SMILES. The source made the active and inactive calls. The calls are words filed in the database; no cut-off is given here.

On to `O=C(CCCCCCCCn1cc(-c2cccnc2)nn1)Nc1ccccc1-c1ccccc1`, for which the IC50 with SH-SY5Y [1] came out at 14.6 nM; with SH-SY5Y [4], 84.4 nM. Also, the Activity in the assay with SH-SY5Y [2] was 13%; with SH-SY5Y [3], 35.6%.
With `O=C(CCCCCCCCn1cc(-c2cccnc2)nn1)NCC(c1ccccc1)c1ccccc1`, the IC50 with SH-SY5Y [1] was 157 nM. The Activity with SH-SY5Y [2] amounted to 32.3%; with SH-SY5Y [3], 77.3%.
Take `O=C(CCCCCCCn1cc(-c2cccnc2)nn1)Oc1ccccc1-c1ccccc1`: the Activity with SH-SY5Y [3] was 74.7%.
In the case of `N#CCCCc1cn(-c2ccncc2)nn1`, the Activity in the assay on SH-SY5Y [2] is listed as 31%; in the assay with SH-SY5Y [3] it was 87.8%.
On to `O=C(CCCCCCn1cc(-c2cccnc2)nn1)Nc1ccccc1Cc1ccccc1`, for which the Activity worked out at 28% in the assay with SH-SY5Y [2] and 86.1% with SH-SY5Y [3].
In the case of `COc1ccccc1NC(=O)CCCCCCn1cc(-c2cccnc2)nn1`, the Activity in the assay with SH-SY5Y [3] was determined as 87.9%.
`O=C(CCCCCCCn1cc(-c2cccnc2)nn1)n1c2ccccc2c2ccccc21`: the IC50 came to 37.4 nM in the assay on SH-SY5Y [1] and 17.1 nM with SH-SY5Y [4]. Besides, in the assay with SH-SY5Y [3], the Activity is 12%.
Turning to `O=C(CCCCCCn1cc(-c2cccnc2)nn1)Nc1ccccc1Oc1ccccc1`, the IC50 in the assay on SH-SY5Y [1] is 120 nM. The figures for the Activity with SH-SY5Y [2] and in the assay on SH-SY5Y [3] were 24.7% and 81.3%, respectively.
Taken in the same sequence, the figures for `O=C(CCCCCCCn1cc(-c2cccnc2)nn1)Nc1ccccc1Oc1ccccc1` were 37 nM, 17.7% and 87.9%.
Turning to `O=C(CCCCCCn1cc(-c2cccnc2)nn1)Nc1ccccc1Cl`, the half-inhibitory concentration (IC50) in the assay on SH-SY5Y [1] came to 205 nM. For the same compound, the Activity in the assay on SH-SY5Y [3] is given as 79.5%.
`O=C(CCCCCCn1cc(-c2cccnc2)nn1)Nc1ccccc1-c1ccccc1`: the IC50 in the assay with SH-SY5Y [1] is 56 nM. Besides, the figures for the Activity with SH-SY5Y [2] and with SH-SY5Y [3] were 26.2% and 88.2%, respectively.
Taken in the same sequence, the figures for `O=C(CCCCCCCCn1cc(-c2cccnc2)nn1)Nc1ccccc1Cc1ccccc1` were 82 nM, 13.1% and 74.7%.
As for `O=C(/C=C/c1cccnc1)NCCCCC1CCN(C(=O)c2ccccc2)CC1` [DAPORINAD], the IC50 in the assay with SH-SY5Y [1] worked out at 1.7 nM; in the assay on SH-SY5Y [4], 0.5 nM. The result in the assay on SH-SY5Y [5] was Active.
Turning to `O=C(CCCCCCCCn1cc(-c2cccnc2)nn1)Nc1ccccc1Oc1ccccc1`, the IC50 in the assay on SH-SY5Y [1] was found to be 78 nM. Besides, the Activity with SH-SY5Y [2] was found to be 22.6%; in the assay on SH-SY5Y [3] it was 79.5%.
In the same order, the values of `O=C(CCCCCCCn1cc(-c2cccnc2)nn1)Nc1ccccc1Cc1ccccc1` are 72 nM, 30% and 75.2%.
On to `O=C(CCCCCCCn1cc(-c2cccnc2)nn1)NCC(c1ccccc1)c1ccccc1`, for which the IC50 in the assay on SH-SY5Y [1] stood at 97 nM; in the assay with SH-SY5Y [4], 49.2 nM. Besides, the figures for the Activity with SH-SY5Y [2] and in the assay on SH-SY5Y [3] were 23% and 11%, respectively.
Consider `NC(=O)c1cccnc1` [NIACINAMIDE], for which the Activity in the assay on SH-SY5Y [6] is reported as 31%.
With `O=C(CCCCCCn1cc(-c2cccnc2)nn1)NCC(c1ccccc1)c1ccccc1`, the Activity in the assay with SH-SY5Y [2] is on record as 16.8%; with SH-SY5Y [3] it was 83.8%.
